Assay results as given in ChEMBL document CHEMBL1125768, “Peptide derivatives specific for a Plasmodium falciparum proteinase inhibit the human erythrocyte invasion by merozoites” (J Med Chem, 1991).
Square brackets hold non-standard residues; d marks the D form. Peptide text beside a SMILES is read from it. * marks the point of attachment. NH(9-Et-carbazol-3-yl) = CCn1c2ccccc2c2cc(N*)ccc21; X1 = O=C(C(O)C(O)C(O)C(O)CO)*; Boc = CC(C)(C)OC(=O)*; Sar = CNCC(=O)O

Columns and labels:
[1] = tested on: Plasmodium falciparum; assay: Inhibitory activity against Plasmodium falciparum 68 neutral proteinase.; format: functional
Procedure, shortened: (§1)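 Purified Pf 68 proteinase (FcR-3 schizonts; chromatofocusing then gel filtration; 20 μL extract). Inhibitors at 0.005-1 mM preincubated with 0.19 mM GlcA-Val-Leu-Gly-Lys-AEC in 50 mM Tris-HCl pH 7.4, then 30 min at 37 °C. Released AEC extracted into ethyl acetate, fluorescence read at ex 370/em 430 nm. Enzyme-free control for each inhibitor. I50 read from the activity-versus-concentration plot.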

[2] = tested on: Plasmodium falciparum; assay: In vitro inhibition of Plasmodium falciparum 68 neutral proteinase activity by reinvasion of red blood cells; format: functional, organism-based
Procedure, shortened: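 Synchronized schizonts (44-48 h) from a 4-h synchronized culture, collected by Plasmagel, added to washed healthy erythrocytes at 5% hematocrit to 4-5% parasitemia, with peptide in complete medium with 5% serum. Incubated 4-6 h in a candle jar. New rings counted on Giemsa smears (5000 RBC). Inhibition = 100 − (R/R0 × 100). IC50 from 6-h runs, 5% initial segmenters, triplicate.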

[3] = tested on: Plasmodium falciparum; assay: Inhibitory activity against Plasmodium falciparum 68 neutral proteinase; format: functional; conditions: read-out: I50; procedure, shortened: as §1
[4] = tested on: Plasmodium falciparum; assay: Substrate affinity for Plasmodium falciparum 68 neutral proteinase.; format: functional
Procedure, shortened: (§2)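 Pf 68 proteinase purified from FcR-3 schizonts, incubated with peptidyl-AEC substrates (0.5-2.0 mM) in 50 mM Tris-HCl pH 7.4, 30 min at 37 °C. Free AEC extracted into ethyl acetate, fluorescence read at ex 370/em 430 nm. A 10 μg/mL trypsin total-release digest served as reference. Km and rates from Lineweaver-Burk plots; Vrel is the rate relative to S-1.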

[5] = tested on: Plasmodium falciparum; assay: Relative rate of hydrolysis by Plasmodium falciparum 68 neutral proteinase; format: functional; procedure, shortened: as §2
[6] = tested on: Plasmodium falciparum; assay: Reaction velocity for Plasmodium falciparum 68 neutral proteinase.; format: functional; procedure, shortened: as §2

| IC50 [2] [µM] | IC50 [3] [µM] | Compound | Ki [1] [µM] | Km [4] [µM] | Vrel [5] | Vm [6] [uM ml-1] |
| --- | --- | --- | --- | --- | --- | --- |
| > 10000 |  | CCNC(=O)CNC(=O)[C@H](CCCN=C(N)N)NC(=O)[C@H](Cc1ccccc1)NC(=O)[C@H](CC(=O)O)NC(C)=O (Ac-DFRG-NHEt) | > 2500 |  |  |  |
| > 10000 | > 2000 | CC(C)C[C@H](NC(=O)[C@@H](NC(=O)[C@H](O)[C@@H](O)[C@H](O)[C@H](O)CO)C(C)C)C(=O)NCC(=O)N[C@@H](CCCCN)C(=O)O | > 2500 |  |  |  |
|  | 320 | CC(C)C[C@H](NC(=O)[C@@H](NC(=O)[C@H](O)[C@@H](O)[C@H](O)[C@H](O)CO)C(C)C)C(=O)NCC(=O)N[C@@H](CCCCN)C(=O)N(C)CC(=O)O | 250 |  |  |  |
|  |  | CCn1c2ccccc2c2cc(NC(=O)[C@H](CCCN=C(N)N)NC(=O)CNC(=O)[C@H](CO)NC(=O)C(O)C(O)C(O)C(O)CO)ccc21 (some centres not stated) |  | > 10000 | <3 |  |
|  |  | CCn1c2ccccc2c2cc(NC(=O)[C@H](CCCCN)NC(=O)CNC(=O)[C@H](CO)NC(=O)C(O)C(O)C(O)C(O)CO)ccc21 (some centres not stated) |  | 730 | 140 |  |
|  |  | CCn1c2ccccc2c2cc(NC(=O)[C@H](CCCCN)NC(=O)CNC(=O)[C@H](CC(C)C)NC(=O)[C@H](CO)NC(=O)C(O)C(O)C(O)C(O)CO)ccc21 (some centres not stated) (X1-SLGK-{NH(9-Et-carbazol-3-yl)}) |  | 1140 | 17 |  |
|  | 1000 | CC(C)C[C@H](NC(=O)[C@@H](NC(=O)[C@H](O)[C@@H](O)[C@H](O)[C@H](O)CO)C(C)C)C(=O)NCC(=O)N[C@@H](CCCN=C(N)N)C(=O)N(C)CC(=O)O | 1220 |  |  |  |
|  | 1500 | CC(C)C[C@H](NC(=O)[C@@H](NC(=O)[C@H](O)[C@@H](O)[C@H](O)[C@H](O)CO)C(C)C)C(=O)NCC(=O)N[C@@H](CCCCN)C(=O)NC(CO)CO | 1460 |  |  |  |
|  | > 2000 | CC(C)C[C@H](NC(=O)[C@@H](NC(=O)[C@H](O)[C@@H](O)[C@H](O)[C@H](O)CO)C(C)C)C(=O)NCC(=O)N[C@@H](CCCCN)C(=O)N1CCC[C@H]1C(=O)O | > 2500 |  |  |  |
|  | 2000 | CC(C)C[C@H](NC(=O)[C@@H](NC(=O)[C@H](O)[C@@H](O)[C@H](O)[C@H](O)CO)C(C)C)C(=O)N(C)CC(=O)N[C@@H](CCCN=C(N)N)C(=O)N(C)CC(=O)O | 2500 |  |  |  |
| > 10000 | > 2000 | CCNC(=O)[C@H](C)NC(=O)CNC(=O)[C@H](CC(C)C)NC(=O)[C@@H](NC(=O)[C@H](O)[C@@H](O)[C@H](O)[C@H](O)CO)C(C)C | > 2500 |  |  |  |
|  |  | CCn1c2ccccc2c2cc(NC(=O)[C@H](CCCCN)NC(=O)CN(C)C(=O)[C@H](CC(C)C)NC(=O)[C@@H](NC(=O)C(O)C(O)C(O)C(O)CO)C(C)C)ccc21 (some centres not stated) (X1-VL[Sar]K-{NH(9-Et-carbazol-3-yl)}) |  | 1670 | 80 |  |
|  |  | CCn1c2ccccc2c2cc(NC(=O)[C@H](CCCCN)NC(=O)CNC(=O)[C@H](CC(C)C)NC(=O)[C@@H](NC(=O)C(O)C(O)C(O)C(O)CO)[C@@H](C)O)ccc21 (some centres not stated) (X1-TLGK-{NH(9-Et-carbazol-3-yl)}) |  | 770 | 74 |  |
|  | > 2000 | CCNC(=O)CNC(=O)[C@H](CCCN=C(N)N)NC(=O)[C@@H]1CCCN1C(=O)[C@H](CC(=O)O)NC(=O)OC(C)(C)C (Boc-DPRG-NHEt) | > 2500 |  |  |  |
|  |  | CCn1c2ccccc2c2cc(NC(=O)[C@H](CCCCN)NC(=O)CNC(=O)[C@H](COC(=O)c3ccccc3)NC(=O)C(O)C(O)C(O)C(O)CO)ccc21 (some centres not stated) |  | > 10000 | <3 |  |
|  |  | CC[C@H](C)[C@H](NC(=O)C(O)C(O)C(O)C(O)CO)C(=O)N[C@H](CNCC(=O)N[C@@H](CCCN=C(N)N)C(=O)Nc1ccc2c(c1)c1ccccc1n2CC)C(C)C (some centres not stated) |  | 6250 | 3 |  |
|  |  | CCn1c2ccccc2c2cc(NC(=O)[C@H](CCCCN)NC(=O)CNC[C@H](CC(C)C)NC(=O)[C@H](N)C(C)C)ccc21 |  | > 10000 | <3 |  |
|  |  | CCn1c2ccccc2c2cc(NC(=O)[C@H](CCCCN)NC(=O)[C@H](C)NC(=O)[C@H](C)NC(=O)[C@H](C)NC(=O)C(O)C(O)C(O)C(O)CO)ccc21 (some centres not stated) (X1-AAAK-{NH(9-Et-carbazol-3-yl)}) |  | 5000 | 29 |  |
|  |  | CCn1c2ccccc2c2cc(NC(=O)[C@H](CCCCN)NC(=O)CNC(=O)[C@@H](NC(=O)[C@@H](NC(=O)C(O)C(O)C(O)C(O)CO)C(C)C)[C@@H](C)O)ccc21 (some centres not stated) (X1-VTGK-{NH(9-Et-carbazol-3-yl)}) |  | 1250 | 26 |  |
| > 10000 | > 2000 | CCN(CC)C(=O)[C@H](CCCCN)NC(=O)CNC(=O)[C@H](CC(C)C)NC(=O)[C@@H](NC(=O)[C@H](O)[C@@H](O)[C@H](O)[C@H](O)CO)C(C)C | > 2500 |  |  |  |
|  |  | CC[C@H](C)[C@H](NC(=O)C(O)C(O)C(O)C(O)CO)C(=O)N[C@H](C(=O)NCC(=O)N[C@@H](CCCCN)C(=O)Nc1ccc2c(c1)c1ccccc1n2CC)C(C)C (some centres not stated) (X1-IVGK-{NH(9-Et-carbazol-3-yl)}) |  | 950 | 43 |  |
|  |  | CCn1c2ccccc2c2cc(NC(=O)[C@H](CCCCN)NC(=O)CNC[C@@H](NC(=O)C(O)C(O)C(O)C(O)CO)C(C)O)ccc21 (some centres not stated) |  | 5600 | 23 |  |
|  |  | CCn1c2ccccc2c2cc(NC(=O)[C@H](CCCCN)NC(=O)CNC(=O)[C@H](CC(C)C)NC(=O)[C@@H](NC(=O)OC(C)(C)C)C(C)C)ccc21 (Boc-VLGK-{NH(9-Et-carbazol-3-yl)}) |  | 1140 | 11 |  |
|  |  | CCn1c2ccccc2c2cc(NC(=O)[C@H](CCCCN)NC(=O)CNC(=O)[C@H](CC(C)C)NC(=O)[C@@H](NC(=O)C(O)C(O)C(O)C(O)CO)C(C)C)ccc21 (some centres not stated) (X1-VLGK-{NH(9-Et-carbazol-3-yl)}) |  | 380 | 100 | 35 |
|  |  | CCn1c2ccccc2c2cc(NC(=O)[C@H](CCCN=C(N)N)NC(=O)CNC(=O)[C@H](CC(C)C)NC(=O)[C@@H](NC(=O)C(O)C(O)C(O)C(O)CO)C(C)C)ccc21 (some centres not stated) (X1-VLGR-{NH(9-Et-carbazol-3-yl)}) |  | 400 | 89 |  |
| 900 | 470 | CCNC(=O)[C@H](CCCCN)NC(=O)CNC(=O)[C@H](CC(C)C)NC(=O)[C@@H](NC(=O)[C@H](O)[C@@H](O)[C@H](O)[C@H](O)CO)C(C)C | 480 |  |  |  |
